What was measured:
[1] = test system: Mus musculus; experiment: Inhibition of delayed type hypersensitivity granuloma results at 100 mg/kg in wet weight; assay type: functional
Method in brief: (§1)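 Groups of 10 female CF-1 mice (25 g) were sensitised sc over the inguinal lymph node with mBSA emulsion in Freund's incomplete adjuvant plus dextran. Two mBSA-soaked hydroxyapatite disks were implanted per mouse. Sc dosing ran daily from implantation to day 9, then granulomas were excised for wet and dry weights. Student's paired t test.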

[2] = test system: Mus musculus; experiment: Inhibition of delayed type hypersensitivity granuloma results at 100 mg/kg in dry weight; assay type: functional; method in brief: as §1
[3] = test system: Mus musculus; experiment: Inhibition of delayed type hypersensitivity granuloma at 25 mg/kg in wet weight; assay type: functional; method in brief: as §1
[4] = test system: Rattus norvegicus; experiment: Inhibition of rat adjuvant-induced arthritis (AIP) at the dose of 5 mg/kg in the non-injected paw; assay type: functional
Method in brief: (§2)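 Rats received adjuvant (M. tuberculosis in mineral oil) into the left hindpaw on day 0. Compounds in sterile saline, pH 7.0, were given sc once daily for 28 days, with sc vehicle arthritic controls. Paw volume change in injected and noninjected hindpaws was measured on day 28 by mercury-displacement plethysmography.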

[5] = test system: Rattus norvegicus; experiment: Inhibition of rat adjuvant-induced arthritis (AIP) at the dose of 15 mg/kg in the non-injected paw; assay type: functional; method in brief: as §2
[6] = test system: Rattus norvegicus; experiment: Inhibition of rat adjuvant-induced arthritis (AIP) at the dose of 100 mg/kg in the non-injected paw; assay type: functional; method in brief: as §2
[7] = test system: Rattus norvegicus; experiment: (§3) Inhibition of rat adjuvant induced polyarthritis (AIP) at the dose of 5 mg/kg in the injected paw; assay type: functional; method in brief: as §2
[8] = test system: Rattus norvegicus; experiment: Inhibition of rat adjuvant induced polyarthritis (AIP) at the dose of 60 mg/kg in the injected paw; assay type: functional; method in brief: as §2
[9] = test system: Mus musculus; experiment: Inhibition of delayed type hypersensitivity granuloma results at 50 mg/kg in dry weight; assay type: functional; method in brief: as §1
[10] = test system: Rattus norvegicus; experiment: (§4) Inhibition of rat adjuvant induced polyarthritis (AIP) at the dose of 15 mg/kg in the injected paw; assay type: functional; method in brief: as §2
[11] = test system: Rattus norvegicus; experiment: Inhibition of rat adjuvant-induced arthritis (AIP) at the dose of 60 mg/kg in the non-injected paw; assay type: functional; method in brief: as §2
[12] = test system: Mus musculus; experiment: Inhibition of delayed type hypersensitivity granuloma results at 50 mg/kg in wet weight; assay type: functional; method in brief: as §1
[13] = test system: Mus musculus; experiment: Inhibition of delayed type hypersensitivity granuloma results at 25 mg/kg in dry weight; assay type: functional; method in brief: as §1
[14] = test system: Mus musculus; experiment: Inhibition of antigen-induced arthritis (AIA) in mice at the dose of 50 mg/kg in the non-injected paw; assay type: functional
[15] = test system: Rattus norvegicus; experiment: Inhibition of rat adjuvant induced polyarthritis (AIP) at the dose of 100 mg/kg in the injected paw; assay type: functional; method in brief: as §2
[16] = test system: Mus musculus; experiment: Inhibition of antigen-induced arthritis (AIA) in mice at the dose of 25 mg/kg in the non-injected paw; assay type: functional
[17] = test system: Mus musculus; experiment: Inhibition of antigen-induced arthritis (AIA) in mice at the dose of 100 mg/kg in the non-injected paw; assay type: functional
[18] = test system: Rattus norvegicus; experiment: Inhibition of rat adjuvant induced arthritis (AIP) at the dose of 15 mg/kg in the non-injected paw; assay type: functional; method in brief: as §2
[19] = test system: Rattus norvegicus; experiment: Inhibition of rat adjuvant induced arthritis (AIP) at the dose of 100 mg/kg in the non-injected paw; assay type: functional; method in brief: as §2
[20] = test system: Mus musculus; experiment: Inhibition of antigen-induced arthritis (AIA) in mice at the dose of 100 mg/kg; assay type: functional
Method in brief: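 Mice were immunised, boosted after 7 days, and challenged 14 days later with 200 μg mBSA in saline into the left rear stifle joint. Dosing was sc in saline at pH 7.0, 5 of 7 days, from challenge (day 0) to day 28. H&E sagittal joint sections were graded 1–5 each for soft tissue inflammation, pannus, and cartilage and bone erosion, then summed (max 20). One-way ANOVA vs vehicle.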

[21] = test system: Mus musculus; experiment: Inhibition of delayed type hypersensitivity granuloma results at 200 mg/kg in dry weight; assay type: functional; method in brief: as §1
[22] = test system: Mus musculus; experiment: Inhibition of delayed type hypersensitivity granuloma results at 200 mg/kg in wet weight; assay type: functional; method in brief: as §1
[23] = test system: Rattus norvegicus; experiment: as §3; assay type: functional; remark: listed apart in the source
Method in brief: (§5)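 Rat adjuvant arthritis induced by M. tuberculosis in mineral oil into the left hindpaw on day 0. Dosed sc once daily for 28 days in sterile saline adjusted to pH 7.0. Change in paw volume of the injected and noninjected hindpaws measured on day 28 by mercury-displacement plethysmography, giving % inhibition versus the sc vehicle arthritic control.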

[24] = test system: Rattus norvegicus; experiment: Inhibition of rat adjuvant induced polyarthritis (AIP) at the dose of 30 mg/kg in the injected paw; assay type: functional; method in brief: as §5
[25] = test system: Rattus norvegicus; experiment: Inhibition of adjuvant-induced polyarthritis (AIP) in rats at the dose of 5 mg/kg in the non-injected paw
[26] = test system: Rattus norvegicus; experiment: as §4; assay type: functional; method in brief: as §5; remark: listed apart in the source
[27] = test system: Mus musculus; experiment: Inhibition of antigen-induced polyarthritis (AIP) in mice at the dose of 15 mg/kg; assay type: functional
Method in brief: (§6)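 Murine antigen-induced arthritis: mice immunized with mBSA (with M. tuberculosis), boosted at 7 days, and challenged 14 days later with 200 μg mBSA in saline into the left rear stifle joint. Dosed sc (scruff; saline vehicle, pH 7.0) 5 of 7 days from day 0 to 28. H&E sagittal joint sections scored 1–5 each for inflammation, pannus, and cartilage/bone erosion, summed to a global score (max 20). One-way ANOVA versus vehicle.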

[28] = test system: Mus musculus; experiment: Inhibition of antigen-induced polyarthritis (AIP) in mice at the dose of 200 mg/kg; assay type: functional; method in brief: as §6
[29] = test system: Rattus norvegicus; experiment: Inhibition of rat adjuvant induced polyarthritis (AIP) at the dose of 10 mg/kg in the injected paw; assay type: functional; method in brief: as §5
[30] = test system: Rattus norvegicus; experiment: Inhibition of adjuvant-induced polyarthritis (AIP) in rats at the dose of 10 mg/kg in the non-injected paw
[31] = test system: Rattus norvegicus; experiment: Inhibition of rat adjuvant induced polyarthritis (AIP) at the dose of 15 mg/kg in the non-injected paw; assay type: functional; method in brief: as §5
[32] = test system: Mus musculus; experiment: Inhibition of antigen-induced polyarthritis (AIP) in mice at the dose of 5 mg/kg; assay type: functional; method in brief: as §6
[33] = test system: Mus musculus; experiment: Inhibition of antigen-induced polyarthritis (AIP) in mice at the dose of 30 mg/kg; assay type: functional; method in brief: as §6
[34] = test system: Mus musculus; experiment: Inhibition of antigen-induced polyarthritis (AIP) in mice at the dose of 50 mg/kg; assay type: functional; method in brief: as §6
[35] = test system: Rattus norvegicus; experiment: Inhibition of rat adjuvant induced polyarthritis (AIP) at the dose of 30 mg/kg in the non-injected paw; assay type: functional; method in brief: as §5
[36] = test system: Mus musculus; experiment: Inhibition of antigen-induced polyarthritis (AIP) in mice at the dose of 100 mg/kg; assay type: functional; method in brief: as §6

O=C(C1=NNC(P(=O)(O)O)(P(=O)(O)O)C1)c1ccccc1
inhibition in vivo at 100 mg/kg [1]: 18%
inhibition in vivo at 100 mg/kg [2]: 19%

CCOP(=O)(OCC)C1(P(=O)(OCC)OCC)CC(C(=O)c2cccc(F)c2)=NN1
inhibition in vivo at 25 mg/kg [3]: 42%
inhibition in vivo at 5 mg/kg [4]: 0%
inhibition in vivo at 15 mg/kg [5]: 46%
inhibition in vivo at 100 mg/kg [6]: 55%
inhibition in vivo at 5 mg/kg [7]: 0%
inhibition in vivo at 60 mg/kg [8]: 8%
inhibition in vivo at 50 mg/kg [9]: 51%
inhibition in vivo at 100 mg/kg [1]: 58%
inhibition in vivo at 15 mg/kg [10]: 4%
inhibition in vivo at 100 mg/kg [2]: 65%
inhibition in vivo at 60 mg/kg [11]: 46%
inhibition in vivo at 50 mg/kg [12]: 45%
inhibition in vivo at 25 mg/kg [13]: 49%
inhibition in vivo at 50 mg/kg [14]: 52%
inhibition in vivo at 100 mg/kg [15]: 22%
inhibition in vivo at 25 mg/kg [16]: 42%
inhibition in vivo at 100 mg/kg [17]: 55%

CCOP(=O)(OCC)C1(P(=O)(OCC)OCC)CC(C(=O)c2ccccc2)=NN1C
inhibition in vivo at 100 mg/kg [1]: 11%
inhibition in vivo at 100 mg/kg [2]: 8%

CCOP(=O)(OCC)C1(P(=O)(OCC)OCC)CC(C(=O)c2ccccc2C)=NN1
inhibition in vivo at 100 mg/kg [1]: 37%
inhibition in vivo at 15 mg/kg [10]: 18%
inhibition in vivo at 100 mg/kg [2]: 48%
inhibition in vivo at 15 mg/kg [18]: 49%
inhibition in vivo at 100 mg/kg [15]: 9%
inhibition in vivo at 100 mg/kg [19]: 66%
inhibition in vivo at 100 mg/kg [20]: 8%

CCOP(=O)(OCC)C1(P(=O)(OCC)OCC)CC(C(=O)c2ccccc2)=NN1CC(=O)OC
inhibition in vivo at 100 mg/kg [1]: 1%
inhibition in vivo at 100 mg/kg [2]: 1%

O=C(C1=NNC(P(=O)(O)O)(P(=O)(O)O)C1)C1CCCCC1
inhibition in vivo at 100 mg/kg [1]: 1%
inhibition in vivo at 100 mg/kg [2]: 16%

CCOP(=O)(OCC)C1(P(=O)(OCC)OCC)CC(C(=O)CC)=NN1
inhibition in vivo at 200 mg/kg [21]: 35%
inhibition in vivo at 200 mg/kg [22]: 28%

CCOP(=O)(OCC)C1(P(=O)(OCC)OCC)CC(C(=O)c2ccc(C)cc2)=NN1
inhibition in vivo at 100 mg/kg [1]: 20%
inhibition in vivo at 100 mg/kg [2]: 22%

CCOP(=O)(OCC)C1(P(=O)(OCC)OCC)CC(C(=O)c2ccccc2)=NN1CCCN1N=C(C(=O)c2ccccc2)CC1(P(=O)(OCC)OCC)P(=O)(OCC)OCC
inhibition in vivo at 100 mg/kg [1]: 10%
inhibition in vivo at 100 mg/kg [2]: 5%

O=P(O)(O)C(Cl)(Cl)P(=O)(O)O [CLODRONIC ACID]
inhibition in vivo at 5 mg/kg [23]: 21%
inhibition in vivo at 30 mg/kg [24]: 36%
inhibition in vivo at 100 mg/kg [1]: 45%
inhibition in vivo at 5 mg/kg [25]: 51%
inhibition in vivo at 100 mg/kg [2]: 47%
inhibition in vivo at 15 mg/kg [26]: 33%
inhibition in vivo at 15 mg/kg [27]: 46%
inhibition in vivo at 200 mg/kg [28]: 52%
inhibition in vivo at 10 mg/kg [29]: 38%
inhibition in vivo at 10 mg/kg [30]: 61%
inhibition in vivo at 15 mg/kg [31]: 70%
inhibition in vivo at 5 mg/kg [32]: 4%
inhibition in vivo at 30 mg/kg [33]: 46%
inhibition in vivo at 50 mg/kg [34]: 46%
inhibition in vivo at 30 mg/kg [35]: 54%
inhibition in vivo at 100 mg/kg [36]: 51%

— ChEMBL document CHEMBL1126664, “Pyrazoline bisphosphonate esters as novel antiinflammatory and antiarthritic agents” (1993)
